The values that follow come from ChEMBL document CHEMBL1154112, “Parallel synthesis of potent dopaminergic N-phenyltriazole carboxamides applying a novel click chemistry based phenol linker” (Bioorg Med Chem, 2009).

The source made the active and inactive calls. No cut-off for these calls is given here.

The target of test [1] is D(1A) dopamine receptor (Sus scrofa) (UniProt P50130). In words: Displacement of [3H]SCH23390 from pig dopamine D1 receptor. The method in brief:
(§1)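 Porcine striatal membranes were incubated with 0.3 nM [3H]SCH 23390 (Kd 0.95 nM). Protein was measured by Lowry against a BSA standard. Test compounds were screened at 100 nM and 1 nM in triplicate. Ki values were derived by nonlinear regression of competition curves, as means of 2–4 experiments each run in triplicate.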

Test [2] has as its target T1, D(3) dopamine receptor (Homo sapiens, UniProt P35462). The test is described as follows: Binding affinity to human cloned dopamine D3 expressed in CHO cells. Format: cell-based.
The target in test [3] is T2, D(4) dopamine receptor (Homo sapiens, UniProt P21917).
T2 sequence (P21917 whole entry): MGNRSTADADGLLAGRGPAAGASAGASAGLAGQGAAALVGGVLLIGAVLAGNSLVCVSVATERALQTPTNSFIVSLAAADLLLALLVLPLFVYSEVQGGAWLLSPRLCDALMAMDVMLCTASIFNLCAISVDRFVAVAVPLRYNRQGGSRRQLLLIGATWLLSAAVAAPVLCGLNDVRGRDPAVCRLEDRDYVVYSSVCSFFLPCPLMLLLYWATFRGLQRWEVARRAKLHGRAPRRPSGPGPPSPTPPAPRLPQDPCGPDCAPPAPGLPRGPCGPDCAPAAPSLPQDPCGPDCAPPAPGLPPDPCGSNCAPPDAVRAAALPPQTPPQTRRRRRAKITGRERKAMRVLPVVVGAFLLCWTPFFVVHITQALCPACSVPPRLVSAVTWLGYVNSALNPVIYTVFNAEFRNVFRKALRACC
The test is described as follows: Binding affinity to human cloned dopamine D4.4 expressed in CHO cells. It is filed as cell-based.

For test [4], the target named is T3, D(2) dopamine receptor (Homo sapiens, UniProt P14416). The test is described as follows: Binding affinity to human cloned dopamine D2-long expressed in CHO cells. Format: cell-based. The method, boiled down:
(§2)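 Competition binding used membranes from CHO cells expressing human D2long, D2short, D3 or D4.4, with 0.5 nM final [3H]spiperone. Screening was run at 100 nM and 1 nM test compound in triplicate. Ki values come from nonlinear regression, as means of 2–4 experiments each run in triplicate.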

For test [5], the target named is T3, D(2) dopamine receptor. In words: Binding affinity to human cloned dopamine D2-short expressed in CHO cells. Format: cell-based. The method in brief:
as §2

In test [6] the target is D(1A) dopamine receptor (Sus scrofa, UniProt P50130). The test is described as follows: Binding affinity to pig dopamine D1 receptor. The method, boiled down: as §1
The target of test [7] is T1, D(3) dopamine receptor. The test is described as follows: Displacement of [3H]spiperone from human cloned dopamine D3 expressed in CHO cells. It is filed as cell-based. Also noted: concentration or dose not given beside the values. The method in brief:
as §2
In general terms: In a radioligand displacement assay an active substance lowers the binding of a labelled ligand.

In test [8] the target is T3, D(2) dopamine receptor. The test is described as follows: Displacement of [3H]spiperone from human cloned dopamine D2-short expressed in CHO cells. It is filed as cell-based. Also noted: concentration or dose not given beside the values. The method, boiled down: as §2
The nature of test [9]: Binding affinity to pig alpha-1 adrenergic receptor. Also noted: species or system Sus scrofa. The method in brief:
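Alpha1 binding used porcine cortical membranes with [3H]prazosin (KD 0.06 nM). Protein was measured by Lowry against a BSA standard. Ki came from nonlinear regression of competition curves, as the mean of 2–4 experiments each run in triplicate.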

The species named for test [10] is Sus scrofa. In words: Displacement of [3H]prazosin from pig alpha-1 adrenergic receptor. Also noted: concentration or dose not given beside the values. The method, boiled down: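 Porcine cortical membranes at 55 µg protein per tube, [3H]prazosin as radioligand (Kd 0.06 nM). Ki obtained by non-linear regression of competition curves, means of 2–4 experiments each run in triplicate; screening run at 10 µM, 100 nM and 1 nM test compound in triplicate.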

The target of test [11] is T3, D(2) dopamine receptor. The test is described as follows: Displacement of [3H]spiperone from human cloned dopamine D2-long expressed in CHO cells. Format: cell-based. The method, boiled down:
as §2

The target in test [12] is T4, D(4) dopamine receptor (Homo sapiens) (UniProt P21917).
T4 sequence (whole entry): T2 sequence (P21917 whole entry)
In words: Displacement of [3H]spiperone from human cloned dopamine D4.4 expressed in CHO cells. Format: cell-based. The method, boiled down: as §2

Chain of D(1A) dopamine receptor (Sus scrofa) (P50130 whole entry): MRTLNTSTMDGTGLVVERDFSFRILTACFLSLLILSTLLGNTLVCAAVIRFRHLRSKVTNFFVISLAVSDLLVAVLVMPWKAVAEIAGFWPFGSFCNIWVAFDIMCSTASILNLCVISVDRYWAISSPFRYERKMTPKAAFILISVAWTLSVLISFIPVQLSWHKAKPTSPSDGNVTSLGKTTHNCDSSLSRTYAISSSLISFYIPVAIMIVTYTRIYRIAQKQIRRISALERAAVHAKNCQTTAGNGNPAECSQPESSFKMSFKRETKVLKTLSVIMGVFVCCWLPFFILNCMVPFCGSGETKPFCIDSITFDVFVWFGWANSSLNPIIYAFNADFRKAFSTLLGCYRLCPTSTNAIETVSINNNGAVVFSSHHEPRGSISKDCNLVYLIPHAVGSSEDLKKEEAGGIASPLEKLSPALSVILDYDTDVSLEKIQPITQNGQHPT
Chain of D(1A) dopamine receptor (P50130 whole entry): as above
T1 sequence (P35462 whole entry): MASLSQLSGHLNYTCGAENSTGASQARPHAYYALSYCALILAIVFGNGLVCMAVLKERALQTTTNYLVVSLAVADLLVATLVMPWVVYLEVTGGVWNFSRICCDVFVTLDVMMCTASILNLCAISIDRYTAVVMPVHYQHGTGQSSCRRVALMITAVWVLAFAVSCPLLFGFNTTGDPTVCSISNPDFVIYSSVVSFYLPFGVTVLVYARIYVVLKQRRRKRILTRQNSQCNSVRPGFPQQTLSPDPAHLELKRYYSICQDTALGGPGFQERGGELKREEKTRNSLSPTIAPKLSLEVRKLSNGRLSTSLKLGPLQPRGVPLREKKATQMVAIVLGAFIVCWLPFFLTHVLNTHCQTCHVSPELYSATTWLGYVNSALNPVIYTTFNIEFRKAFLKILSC
T3 sequence (P14416 whole entry): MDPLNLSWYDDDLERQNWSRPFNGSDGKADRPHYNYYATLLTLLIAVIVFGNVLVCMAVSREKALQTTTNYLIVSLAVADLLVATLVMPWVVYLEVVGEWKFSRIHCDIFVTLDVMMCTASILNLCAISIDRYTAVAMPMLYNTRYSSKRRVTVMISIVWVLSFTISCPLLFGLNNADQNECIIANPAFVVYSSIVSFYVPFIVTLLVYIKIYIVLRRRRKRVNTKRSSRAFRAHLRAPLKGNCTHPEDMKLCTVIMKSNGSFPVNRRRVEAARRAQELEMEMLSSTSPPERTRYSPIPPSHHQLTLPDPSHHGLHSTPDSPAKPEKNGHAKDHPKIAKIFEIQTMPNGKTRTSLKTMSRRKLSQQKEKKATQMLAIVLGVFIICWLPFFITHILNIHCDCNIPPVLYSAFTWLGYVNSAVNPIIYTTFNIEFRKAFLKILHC

By Ki is commonly meant a dissociation constant, usually derived from enzyme kinetics or from competition with a known ligand. Turning to `COc1ccc(-n2cc(CCCC(=O)NCCCCN3CCN(c4cccc(Cl)c4Cl)CC3)nn2)cc1`, in test [1], the outcome was inactive. In addition, the Ki was determined as 9.3 nM in [2]; 200 nM in test [3]; 120 nM in [4]; 42 nM in test [5]; 1800 nM in [6]; 42 nM in test [9]. Also, the Activity in test [7] was determined as 71%; in test [8], 43%.

As to `O=C(NCCN1CCN(c2cccc(Cl)c2Cl)CC1)c1cn(-c2ccc([N+](=O)[O-])cc2)nn1`, the Activity worked out at 47% in test [10] and 52% in test [7]. Also, the outcome in test [1] was inactive.

Turning to `COc1ccc(-n2cc(CCCC(=O)NCCCCN3CCN(c4ccccc4Cl)CC3)nn2)cc1`, the figures for the Activity in test [10] and in test [7] were 58% and 38%, respectively. Besides, the outcome in test [1] was inactive.

On to `COc1ccc(-n2cc(CCCC(=O)NCCCCN3CCN(c4ccccc4OC)CC3)nn2)cc1`, for which the results for the Activity in test [10], in [7] and in [8] were 72%, 46% and 33%, respectively. In addition, in test [1], the result was inactive.

Take `COc1ccc(-n2cc(C(=O)NCCCCN3CCN(c4ccccc4OC)CC3)nn2)cc1`: the Activity is 64% in test [10] and 57% in [7]. Further, the result in test [1] was inactive.

`COc1ccccc1N1CCN(CCCCNC(=O)c2cn(-c3ccc([N+](=O)[O-])cc3)nn2)CC1`: the Activity amounted to 73% in test [10], 58% in test [7] and 38% in test [8]. Moreover, in [1], the result was inactive.

Take `COc1ccc(-n2cc(C(=O)NCCCCN3CCN(c4cccc(Cl)c4Cl)CC3)nn2)cc1`: the result in [1] was inactive. Also, the inhibitory constant (Ki) in [2] worked out at 4.9 nM; in test [3], 320 nM; in test [4] it was 44 nM; in test [5], 68 nM; in [6], 1700 nM; in [9], 46 nM. Further, the Activity in test [7] amounted to 76%.

On to `COc1ccccc1N1CCN(CCCCNC(=O)CCCc2cn(-c3ccc([N+](=O)[O-])cc3)nn2)CC1`, for which the Activity stood at 83% in test [10], 39% in test [11], 51% in [7] and 52% in test [8]. The outcome in test [1] was inactive.

`O=C(CCCc1cn(-c2ccc([N+](=O)[O-])cc2)nn1)NCCCCN1CCN(c2cccc(Cl)c2Cl)CC1`: the result in test [1] was inactive. Besides, the Ki came out at 5.7 nM in test [2]; 240 nM in test [3]; 83 nM in [4]; 47 nM in test [5]; 2200 nM in test [6]; 28 nM in test [9]. Further, the Activity in test [7] is 76%; in test [8], 43%.

With `O=C(NCCCCN1CCN(c2ccccc2Cl)CC1)c1cn(-c2ccc([N+](=O)[O-])cc2)nn1`, the Activity in [10] and in test [7] was 61% each time. Moreover, the outcome in [1] was inactive.

`COc1ccc(-n2cc(CCCC(=O)NCCN3CCN(c4cccc(Cl)c4Cl)CC3)nn2)cc1`: in [1], the result was inactive. In addition, the Activity in [12] was determined as 41%; in test [7], 42%.

With `O=C(CCCc1cn(-c2ccc([N+](=O)[O-])cc2)nn1)NCCCCN1CCN(c2ccccc2Cl)CC1`, the values for the Activity in test [10] and in test [7] were 64% and 51%, respectively. The result in [1] was inactive.

The compound `COc1ccc(-n2cc(C(=O)NCCN3CCN(c4ccccc4OC)CC3)nn2)cc1` showed an Activity in test [10] of 56%. The outcome in test [1] was inactive.

In turn, `COc1ccc(-n2cc(CCCC(=O)NCCN3CCN(c4ccccc4OC)CC3)nn2)cc1` returned an Activity in [10] of 56%. In addition, in test [1], the result was inactive.

With `COc1ccccc1N1CCN(CCNC(=O)c2cn(-c3ccc([N+](=O)[O-])cc3)nn2)CC1`, in test [10], the Activity stood at 80%. The result in [1] was inactive. The Ki in test [2] was found to be 4.9 nM; in test [3] it was 140 nM; in test [4], 750 nM; in [5], 470 nM; in [6], 4100 nM; in test [9], 6.5 nM.

Compound `COc1ccccc1N1CCN(CCNC(=O)CCCc2cn(-c3ccc([N+](=O)[O-])cc3)nn2)CC1` registered an Activity in test [10] of 43%. The result in test [1] was inactive.

As to `COc1ccc(-n2cc(C(=O)NCCCCN3CCN(c4ccccc4Cl)CC3)nn2)cc1`, the Activity in [10] was found to be 55%; in test [7], 58%. Also, the outcome in test [1] was inactive.

With `COc1ccc(-n2cc(C(=O)NCCN3CCN(c4cccc(Cl)c4Cl)CC3)nn2)cc1`, the Activity worked out at 39% in test [10] and 40% in test [7]. In test [1], the outcome was inactive.

As for `O=C(NCCCCN1CCN(c2cccc(Cl)c2Cl)CC1)c1cn(-c2ccc([N+](=O)[O-])cc2)nn1`, the Activity in test [10] was 48%; in test [11], 33%; in [7], 95%; in test [8], 53%. The outcome in [1] was inactive. Moreover, the Ki in [2] was 1 nM; in test [3], 280 nM; in [4], 49 nM; in test [5] it was 53 nM; in [6] it was 810 nM; in test [9] it was 17 nM.

`O=C(CCCc1cn(-c2ccc([N+](=O)[O-])cc2)nn1)NCCN1CCN(c2cccc(Cl)c2Cl)CC1`: the result in test [1] was inactive. Further, the Activity in test [12] was 37%; in test [7], 39%.
